Series [1] concerns the target T1, NACHT, LRR and PYD domains-containing protein 3 (Mus musculus, UniProt Q8R4B8). Nature of the series: Inhibition of NLRP3 in mouse J774A.1 cells assessed as reduction in LPS-stimulated IL-1beta levels pre-incubated with LPS for 4.5 hrs followed by incubation for 30 mins in presence of ATP and measured after 30 mins by ELISA. In kind it is cell-based.
Series [2] deals with Mus musculus. Put plainly: In-vivo inhibition of NLRP3 inflammasome in C57BL/6 mouse assessed as reduction in LPS-induced IL-1beta levels at 0.5 mg/kg, ip pre-treated for 1 hr followed by LPS stimulation for 2.5 hrs by ELISA. In kind it is functional, organism-based. In outline:
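C57BL/6 mice dosed with compound or vehicle, then 1 h later given LPS 20 mg/kg i.p. (PBS control). Serum IL-1β measured by ELISA 2.5 h after LPS.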

In series [3] the target is T1, NACHT, LRR and PYD domains-containing protein 3. Nature of the series: Inhibition of NLRP3 in mouse BMDM assessed as reduction in LPS-stimulated IL-1beta levels pre-incubated with LPS for 4.5 hrs followed by incubation for 30 mins in presence of ATP and measured after 30 mins by ELISA. In kind it is cell-based. In outline: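 J774A.1 cells (DMEM, 10% FBS; 1 × 10⁵/well, plated 24 h) or bone marrow derived macrophages primed with E. coli 0111:B4 LPS (final 1 µg/mL) for 4.5 h. Compound and ATP (5 mM) then added together for 30 min. Supernatant IL-1β by mouse ELISA.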
(ELISA stands for enzyme-linked immunosorbent assay.)

The target of series [4] is NACHT, LRR and PYD domains-containing protein 3 (Mus musculus) (UniProt Q8R4B8). Nature of the series: Ratio of IC50 for LPS/ATP-induced NLRP3-mediated IL1beta release in mouse J774A.1 cells to IC50 for LPS/ATP-induced NLRP3-mediated IL1beta release in mouse BMDM. In kind it is cell-based.
Sequence of NACHT, LRR and PYD domains-containing protein 3 (Mus musculus) (Q8R4B8 whole entry, the tested form may be a part): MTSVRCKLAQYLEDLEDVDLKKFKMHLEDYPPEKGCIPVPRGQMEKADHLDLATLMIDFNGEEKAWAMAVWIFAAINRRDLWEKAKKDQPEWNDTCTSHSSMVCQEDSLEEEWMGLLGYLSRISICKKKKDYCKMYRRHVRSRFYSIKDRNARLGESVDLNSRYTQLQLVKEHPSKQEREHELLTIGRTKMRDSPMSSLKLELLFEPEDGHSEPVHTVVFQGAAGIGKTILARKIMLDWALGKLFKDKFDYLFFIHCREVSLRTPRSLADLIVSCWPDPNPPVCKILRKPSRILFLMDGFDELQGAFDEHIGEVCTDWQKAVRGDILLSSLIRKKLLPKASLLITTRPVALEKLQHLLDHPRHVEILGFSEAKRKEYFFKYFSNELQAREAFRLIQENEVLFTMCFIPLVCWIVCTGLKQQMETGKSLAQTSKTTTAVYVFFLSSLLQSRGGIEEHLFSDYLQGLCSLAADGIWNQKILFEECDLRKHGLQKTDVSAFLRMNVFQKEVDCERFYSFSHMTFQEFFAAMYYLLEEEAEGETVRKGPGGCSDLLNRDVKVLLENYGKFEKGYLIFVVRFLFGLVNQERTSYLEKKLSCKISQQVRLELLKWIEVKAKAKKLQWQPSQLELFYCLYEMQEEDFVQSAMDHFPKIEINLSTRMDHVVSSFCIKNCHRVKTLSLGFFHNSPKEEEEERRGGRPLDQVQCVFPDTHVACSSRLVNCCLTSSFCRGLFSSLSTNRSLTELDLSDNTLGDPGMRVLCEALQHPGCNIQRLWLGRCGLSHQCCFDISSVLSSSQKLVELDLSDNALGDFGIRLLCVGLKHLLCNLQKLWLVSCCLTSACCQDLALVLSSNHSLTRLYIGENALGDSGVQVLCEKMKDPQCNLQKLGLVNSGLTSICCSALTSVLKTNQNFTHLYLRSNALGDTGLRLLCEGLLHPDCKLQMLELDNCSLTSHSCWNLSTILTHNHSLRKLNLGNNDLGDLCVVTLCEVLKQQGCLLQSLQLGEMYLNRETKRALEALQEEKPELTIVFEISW
Series [5] relates to Mus musculus. Put plainly: Cardioprotective activity in 30 mins coronary artery ligated I/R AMI ICR mouse model assessed as reduction in troponin-1 levels at 30 mg/kg, po measured at 24 hrs post surgery by ELISA. The format is functional, organism-based. In outline:
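ICR mice (8-12 weeks) under pentobarbital anaesthesia, intubated; left thoracotomy, pericardiectomy, proximal left coronary artery ligated 30 min then released. Compound or matched vehicle (0.1mL), n=6 per group.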

Series [6] relates to Mus musculus. Nature of the series: Cognition enhancement activity in double APP/PS1 transgenic Alzheimer's disease C57BL/6 mouse model assessed as increase in time spent in goal quadran at 100 mg/kg, ip administered as single daily dose at 5 times per week for first 1 week followed by oral administration as single daily dose at 5 times per week for next 7 weeks by Morris water maze test relative to control. The format is functional, organism-based. The procedure, abridged: (§1)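 APP/PS1 female transgenic mice (B6C3-Tg APPswe/PSEN1dE9) and matching WT females, randomized at 7 months (WT vehicle n=4, treated n=6; Tg vehicle n=5, treated n=7). Daily i.p. (10% DMSO with PEG-100) for 5 days, then oral (2% DMSO in corn oil) once daily weekdays for 7 weeks. Afterwards tested by novel object recognition (discrimination index) and Morris water maze (4-day fixed-platform latency trials, then probe trial).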

Series [7] relates to Mus musculus. Put plainly: Cognition enhancement activity in double APP/PS1 transgenic Alzheimer's disease C57BL/6 mouse model assessed as decrease in latency to find goal platform at 100 mg/kg, ip administered as single daily dose at 5 times per week for first 1 week followed by oral administration as single daily dose at 5 times per week for next 7 weeks by Morris water maze test relative to control. The format is functional, organism-based. The procedure, abridged:
as §1

Series [8] relates to Mus musculus. Put plainly: Cognition enhancement activity in double APP/PS1 transgenic Alzheimer's disease C57BL/6 mouse model assessed as discrimination index at 100 mg/kg, ip administered as single daily dose at 5 times per week for first 1 week followed by oral administration as single daily dose at 5 times per week for next 7 weeks by novel object recognition test relative to control. The format is functional. The procedure, abridged:
as §1

The subject of series [9] is Mus musculus. Put plainly: Cardioprotective activity in 30 mins coronary artery ligated I/R AMI ICR mouse model assessed as reduction in infract size at 30 mg/kg, po measured at 24 hrs post surgery by TTC-staining based assay. In kind it is functional, organism-based. The procedure, abridged: (§2)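 ICR mice (8-12 weeks) were anesthetized with pentobarbital (50-70 mg/kg) and intubated, then underwent left thoracotomy and pericardiectomy. The proximal left coronary artery was ligated for 30 min or 75 min and released. Compound or vehicle was given at 0.1 mL, with n=6 per group. At 24 h after ischemia, viable myocardium was stained with TTC to measure infarct size.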

For series [10], the system named is Mus musculus. Nature of the series: Effect on cognition activity in wild type C57BL/6 mouse assessed as decrease in time spent in goal quadran at 100 mg/kg, ip administered as single daily dose at 5 times per week for first 1 week followed by oral administration as single daily dose at 5 times per week for next 7 weeks by Morris water maze test relative to control. In kind it is ADME, organism-based. The settings on record: in vivo. In outline: as §1

In series [11] the test system is Mus musculus. Nature of the series: Cardioprotective activity in 75 mins coronary artery ligated I/R AMI ICR mouse model assessed as reduction in infract size at 30 mg/kg, po measured at 24 hrs post surgery by TTC-staining based assay. In kind it is functional, organism-based. In outline: as §2

We go through 29 compounds from ChEMBL document CHEMBL4251750, “Structural Insights of Benzenesulfonamide Analogues as NLRP3 Inflammasome Inhibitors: Design, Synthesis, and Biological Characterization” (J Med Chem, 2018).

Activity calls are given as the source filed them. No cut-off for these calls is given here.

T1 sequence (Q8R4B8 whole entry, the tested form may be a part): as above

Regarding `CNS(=O)(=O)c1ccc(CCNC(=O)c2cccc(Cl)c2OC)cc1`, the IC50 (as a rule, the concentration at which inhibition is half-maximal) in [1] is 31800 nM.
Take `COc1ccc(CNS(=O)(=O)c2ccc(CCNC(=O)c3cc(Cl)ccc3OC)cc2)cc1`: the IC50 in [1] worked out at 420 nM; in series [3], 360 nM. Moreover, the inhibition entry in series [2] is “Active”.
As to `COc1ccc(Cl)cc1C(=O)NCCc1ccc(S(=O)(=O)N2CCCC2)cc1`, the IC50 in series [1] turned out to be 3530 nM.
On the same count and under the same terms, to `CNS(=O)(=O)c1ccc(CCNC(=O)c2cccc(Cl)c2)cc1` belongs 13400 nM.
As for `CCCCN(CCCC)S(=O)(=O)c1ccc(CCNC(=O)c2cc(Cl)ccc2OC)cc1`, in [4], the Ratio IC50 was determined as 4. Besides, the IC50 stood at 550 nM in [1] and 120 nM in series [3]. Further, the inhibition entry in series [2] is “Active”.
`COc1ccc(Cl)cc1C(=O)NCCc1ccc(S(=O)(=O)NCCc2ccccc2)cc1`: the IC50 in [1] amounted to 810 nM.
Turning to `CCN(CC)S(=O)(=O)c1ccc(CCNC(=O)c2cc(Cl)ccc2OC)cc1`, the IC50 in [1] was determined as 2010 nM.
The same measure, in the same setting: to `CNS(=O)(=O)c1ccc(CCNC(=O)c2c(Cl)cccc2OC)cc1` belongs 44400 nM; to `CNS(=O)(=O)c1ccc(CCNC(=O)c2ccccc2)cc1`, 147000 nM; to `COc1ccc(Cl)cc1C(=O)NCCc1ccc(S(=O)(=O)Nc2ccccc2)cc1`, 2080 nM.
On the same count and under the same terms, to `COc1ccc(Cl)cc1C(=O)NCCc1ccc(S(=O)(=O)N2CCC2)cc1` belongs 1660 nM.
With `CNS(=O)(=O)c1ccc(CCCCNC(=O)c2cc(Cl)ccc2OC)cc1`, in series [1], the IC50 is 1740 nM.
The same measure, in the same setting: to `COc1ccc(Cl)cc1C(=O)NCCc1ccc(S(=O)(=O)NCc2ccc(O)cc2)cc1` belongs 630 nM; to `CNS(=O)(=O)c1ccc(CCNC(=O)c2ccc(OC)c(Cl)c2)cc1`, 32800 nM; to `CNS(=O)(=O)c1ccc(CCNC(=O)c2cc(Cl)ccc2O)cc1`, 10500 nM.
As for `COc1ccc(Cl)cc1C(=O)NCCc1ccc(S(=O)(=O)N2CCCCC2)cc1`, in series [1], the IC50 was 5010 nM.
Same read-out and setting: to `CNS(=O)(=O)c1ccc(CCNC(=O)c2ccccc2OC)cc1` belongs 17100 nM.
Still for that read-out and setting: to `COc1ccc(Cl)cc1C(=O)NCCc1ccc(S(=O)(=O)NCc2ccccc2)cc1` belongs 1310 nM.
Still for that read-out and setting: to `COc1ccc(Cl)cc1C(=O)NCCc1ccc(S(=O)(=O)NCc2ccc(Cl)cc2)cc1` belongs 1500 nM; to `COc1ccc(Cl)cc1C(=O)NCCc1ccc(S(=O)(=O)N2CCOCC2)cc1`, 3440 nM.
`CCCN(CCC)S(=O)(=O)c1ccc(CCNC(=O)c2cc(Cl)ccc2OC)cc1`: the IC50 in [1] came to 1400 nM.
The same measure, in the same setting: to `CCCCNS(=O)(=O)c1ccc(CCNC(=O)c2cc(Cl)ccc2OC)cc1` belongs 970 nM.
`CNS(=O)(=O)c1ccc(CCNC(=O)c2cc(Cl)ccc2OC)cc1`: the outcome in series [5], in series [6], in series [7], in series [9] and in series [11] was Active. Besides, the Activity in [8] is on record as less than 50%; in [10] it was “Non-Toxic”.
For the compound `COc1ccc(Cl)cc1C(=O)NCCc1ccc(S(=O)(=O)NCc2ccc(C(F)(F)F)cc2)cc1`, the IC50 in [1] worked out at 1900 nM.
Turning to `CNS(=O)(=O)c1ccc(CCNC(=O)c2ccc(Cl)cc2OC)cc1`, the IC50 in [1] amounted to 18000 nM.
Take `COc1ccc(Cl)cc1C(=O)NCCc1ccc(S(=O)(=O)N2CCNCC2)cc1`: in series [1], the IC50 was 3400 nM.
Same read-out and setting: the value for `CCCNS(=O)(=O)c1ccc(CCNC(=O)c2cc(Cl)ccc2OC)cc1` was 1640 nM; that for `CNS(=O)(=O)c1ccc(CCCNC(=O)c2cc(Cl)ccc2OC)cc1` was 2030 nM; that for `CNS(=O)(=O)c1ccc(CCNC(=O)c2cc(Cl)cc(OC)c2)cc1` was 5830 nM.
